In ChEMBL document CHEMBL1125601, “Comparative molecular field analysis of some clodronic acid esters” (J Med Chem, 1991):

Key:
Mus musculus [1] = organism: Mus musculus; assay: In vitro inhibition of bone resorption tested in mouse calvarial resorption assay by measuring release of 45Ca from labelled bones; expressed as logit inhibition resorption; format: functional
In short: (§1)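 Mouse calvarial pieces prelabelled with 45Ca, cultured 72 h with PTH (10 nmol/l) plus ester at 100 μmol/l. Calcium release was measured and expressed as percent of control, the control being PTH-stimulated bones without bisphosphonate.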

Rattus norvegicus [2] = assay: In vivo inhibition of bone resorption tested in rat resorption assay measured at dose of 150 umol/kg after iv administration, expressed as log
Mus musculus [3] = organism: Mus musculus; assay: In vitro inhibition of bone resorption tested in mouse calvarial resorption assay by measuring release of 45Ca from labelled bones; expressed as logit inhibition response; format: functional; in short: as §1
Rattus norvegicus [4] = assay: In vivo inhibition of bone resorption tested in rat resorption assay measured at dose of 150 umol/kg after iv administration
Rattus norvegicus [5] = organism: Rattus norvegicus; assay: Bioavailability of compound was determined from urinary excretion data in rat, expressed as log; format: ADME, organism-based, Urine; details: in vivo
In short: (§2)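 Sprague-Dawley male rats given clodronate esters at 100 μmol/kg orally and intravenously, three animals per dose level and route. Unchanged drug was measured by capillary GC with nitrogen-phosphorus detection. F = (cumulative oral urinary amount × iv dose)/(cumulative iv urinary amount × oral dose).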

[6] = Partition coefficient (logP); format: physicochemical; details: octanol/water
In short: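 Shake-flask partition: 200 mg ester dissolved in 4 mL pH 7.4 phosphate buffer or 1-octanol (each saturated with the other), the opposite phase (4 mL) added, shaken 1 h, left overnight, then centrifuged. Both phases were assayed by capillary GC with nitrogen-phosphorus detection.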

[7] = Bioavailability in rat as ratio of unchanged drug excreted in the urine after p.o dosing to that following i.v. administration; format: ADME, organism-based; details: po; in short: as §2
Mus musculus [8] = organism: Mus musculus; assay: In vitro inhibition of bone resorption tested in mouse calvarial resorption assay by measuring release of 45Ca from labelled bones; format: functional; parameters: concentration or dose not given beside the values; in short: as §1

SMILES | Inhibition (Mus musculus [1]) [%] | Log 1/delta/Ca (Rattus norvegicus [2]) | Logit_p(conc) (Mus musculus [3]) | Delta Ca (Rattus norvegicus [4]) [mM] | Logit bioavailability (Rattus norvegicus [5]) | logP [6] | bioavailability [7] [%] | Logit_p(conc) (Mus musculus [1]) | logP ([6]; read-out: logP) | Inhibition (Mus musculus [8]) [%]
CCOP(=O)(O)C(Cl)(Cl)P(=O)(O)O | 15.4 | 3.11 | 3.26 | 0.77 | 3.79 | -5.44 | 37.9 | – | – | –
CCCCCCOP(=O)(O)C(Cl)(Cl)P(=O)(OCCCCCC)OCCCCCC | – | – | – | – | – | – | – | 4.31 | 4.89 | 58
CCCCCCOP(=O)(O)C(Cl)(Cl)P(=O)(O)OCCCCCC | – | 2.84 | – | 1.43 | 3.65 | – | 31 | 3.41 | -0.64 | 20.5
CCCCCCOP(=O)(OCCCCCC)C(Cl)(Cl)P(=O)(O)O | – | 3.03 | – | 0.93 | 2.91 | – | 7.6 | 3.25 | -0.15 | 15.1
CCCCCCOP(=O)(O)C(Cl)(Cl)P(=O)(O)O | – | – | – | – | 3.4 | – | 17.9 | 3.42 | -2.75 | 21.1
CC(C)OP(=O)(O)C(Cl)(Cl)P(=O)(O)OC(C)C | – | 2.96 | – | 1.09 | 2.3 | – | 1.9 | 2.93 | -2.96 | 8
CCOP(=O)(O)C(Cl)(Cl)P(=O)(OCC)OCC | – | 3.15 | – | 0.7 | 2.88 | – | 7 | 3.23 | -2.37 | 14.7
CCOP(=O)(O)C(Cl)(Cl)P(=O)(O)OCC | – | 2.98 | – | 1.05 | 3.71 | – | 34 | 3.15 | -3.96 | 12.3
CC(C)OP(=O)(O)C(Cl)(Cl)P(=O)(OC(C)C)OC(C)C | – | 2.82 | – | 1.51 | 2.28 | – | 1.9 | 2.9 | -0.95 | 7.4
CC(C)OP(=O)(OC(C)C)C(Cl)(Cl)P(=O)(O)O | – | 2.9 | – | 1.25 | 3.19 | – | 13.6 | 1.3 | -3.56 | 0.8
CC(C)OP(=O)(O)C(Cl)(Cl)P(=O)(O)O | – | 2.9 | – | 1.27 | 2.57 | – | 3.6 | 3.12 | -3.24 | 11.8
CC(C)OP(=O)(OC(C)C)C(Cl)(Cl)P(=O)(OC(C)C)OC(C)C | – | 2.81 | – | 1.54 | 3.67 | – | 32.1 | 3.32 | 2.89 | 17.5
CCOP(=O)(OCC)C(Cl)(Cl)P(=O)(OCC)OCC | – | 2.81 | – | 1.52 | 2.72 | – | 5 | 3.36 | 1.31 | 18.8
